The source made the active and inactive calls. The calls are words filed in the database; no cut-off is given here.
Experiments:
[1] = test system: A549; experiment: Antiproliferative activity against human A549 cells after 48 hrs by MTT assay; format: functional, cell-based; conditions: A549, 48 h
Outline: (§1)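 MTT assay: cells seeded at 4-8 × 10³ per well, incubated overnight at 37 °C in 5% CO₂, then given fresh medium with graded compound concentrations or equal DMSO for 48 h. MTT (5 mg/mL solution) added for a further 4 h, formazan dissolved in DMSO, absorbance read at 490 nm. Six cancer cell lines tested.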

[2] = biological target: DNA topoisomerase 2-alpha (Homo sapiens) (UniProt P11388); experiment: Inhibition of human recombinant topoisomerase 2-alpha expressed in Escherichia coli assessed as reduction in enzyme-mediated relaxation of supercoiled pBR322 DNA at 100 uM after 10 to 15 mins by agarose gel electrophoresis
Outline: (§2)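 Relaxation of 500 ng supercoiled pBR322 by 1 unit human Topo I or Topo IIα, with or without compound, in 20 µL reaction buffer at 37 °C for 10-15 min. Reactions stopped with loading buffer, run on 0.8% agarose in TAE at 80 V for 30 min. Gels stained with ethidium bromide 2.5 µg/mL and viewed under UV.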

[3] = test system: HeLa; experiment: Antiproliferative activity against human HeLa cells after 48 hrs by MTT assay; format: functional, cell-based; outline: as §1
[4] = test system: CCRF-CEM; experiment: Antiproliferative activity against human CCRF-CEM cells after 48 hrs by MTT assay; format: functional, cell-based; outline: as §1
[5] = test system: MCF7; experiment: Antiproliferative activity against human MCF7 cells after 48 hrs by MTT assay; format: functional, cell-based; conditions: MCF7, 48 h; outline: as §1
[6] = biological target: DNA topoisomerase 2-alpha (Homo sapiens) (UniProt P11388); experiment: Inhibition of human recombinant topoisomerase 2-alpha expressed in Escherichia coli assessed as reduction in enzyme-mediated relaxation of supercoiled pBR322 DNA at 10 to 50 uM after 10 to 15 mins by agarose gel electrophoresis; outline: as §2
[7] = Antiproliferative activity against human HCT116 cells after 48 hrs by MTT assay; format: functional, cell-based; conditions: HCT-116, 48 h; outline: as §1
[8] = biological target: T1, DNA topoisomerase 1 (Homo sapiens) (UniProt P11387); experiment: Inhibition of human topoisomerase 1 assessed as reduction in enzyme-mediated relaxation of supercoiled pBR322 DNA at 50 to 100 uM after 10 to 15 mins by agarose gel electrophoresis; outline: as §2
T1 sequence (whole entry): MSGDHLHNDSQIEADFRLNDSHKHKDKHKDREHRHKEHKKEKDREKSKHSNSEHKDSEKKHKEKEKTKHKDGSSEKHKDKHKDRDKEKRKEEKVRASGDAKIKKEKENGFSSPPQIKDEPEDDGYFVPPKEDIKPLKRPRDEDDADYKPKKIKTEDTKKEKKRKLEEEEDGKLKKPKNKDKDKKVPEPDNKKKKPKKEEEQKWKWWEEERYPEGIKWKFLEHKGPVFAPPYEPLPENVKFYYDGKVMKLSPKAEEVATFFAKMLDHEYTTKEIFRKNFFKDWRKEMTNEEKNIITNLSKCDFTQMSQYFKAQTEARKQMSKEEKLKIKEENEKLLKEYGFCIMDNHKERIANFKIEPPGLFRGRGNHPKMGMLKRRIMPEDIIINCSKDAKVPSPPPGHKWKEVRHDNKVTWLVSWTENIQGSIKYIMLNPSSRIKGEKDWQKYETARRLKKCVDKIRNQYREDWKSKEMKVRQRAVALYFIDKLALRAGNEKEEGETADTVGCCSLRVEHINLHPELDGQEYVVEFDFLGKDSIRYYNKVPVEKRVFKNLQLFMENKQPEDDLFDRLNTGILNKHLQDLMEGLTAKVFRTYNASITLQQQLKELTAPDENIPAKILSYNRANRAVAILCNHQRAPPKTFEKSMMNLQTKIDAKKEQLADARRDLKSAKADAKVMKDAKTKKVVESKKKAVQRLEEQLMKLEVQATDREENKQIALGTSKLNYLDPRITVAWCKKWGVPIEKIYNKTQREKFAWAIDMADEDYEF

[9] = test system: Calf thymus DNA; experiment: Binding affinity to calf thymus DNA after 5 mins by UV-vis spectrophotometry; format: nucleic-acid assay; conditions: Bos taurus
Outline: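 ctDNA at 0-44 µM is added to compound at 10 µM final in Tris-HCl buffer (pH 7.4). UV-vis absorption spectra are recorded after 5 min standing. The binding constant K_b is taken from a plot of absorption data against DNA concentration.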

[10] = test system: A549; experiment: Induction of DNA damage in human A549 cells assessed as tail DNA at 10 uM after 24 hrs by propidium iodide staining based comet assay (reference value: 0.02%); format: cell-based
Outline: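 Alkaline comet assay. About 10⁵ A549 cells per well incubated 12 h, then treated 24 h in serum-free medium against a DMSO control. Cells embedded in low-melting agarose, lysed 2 h, alkaline-unwound 0.5 h at 4 °C, electrophoresed at 300 mA for 25 min in the dark. Slides neutralized, PI-stained, 50 random cells scored for % tail DNA.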

DNA topoisomerase 2-alpha (Homo sapiens), sequence (P11388 whole entry): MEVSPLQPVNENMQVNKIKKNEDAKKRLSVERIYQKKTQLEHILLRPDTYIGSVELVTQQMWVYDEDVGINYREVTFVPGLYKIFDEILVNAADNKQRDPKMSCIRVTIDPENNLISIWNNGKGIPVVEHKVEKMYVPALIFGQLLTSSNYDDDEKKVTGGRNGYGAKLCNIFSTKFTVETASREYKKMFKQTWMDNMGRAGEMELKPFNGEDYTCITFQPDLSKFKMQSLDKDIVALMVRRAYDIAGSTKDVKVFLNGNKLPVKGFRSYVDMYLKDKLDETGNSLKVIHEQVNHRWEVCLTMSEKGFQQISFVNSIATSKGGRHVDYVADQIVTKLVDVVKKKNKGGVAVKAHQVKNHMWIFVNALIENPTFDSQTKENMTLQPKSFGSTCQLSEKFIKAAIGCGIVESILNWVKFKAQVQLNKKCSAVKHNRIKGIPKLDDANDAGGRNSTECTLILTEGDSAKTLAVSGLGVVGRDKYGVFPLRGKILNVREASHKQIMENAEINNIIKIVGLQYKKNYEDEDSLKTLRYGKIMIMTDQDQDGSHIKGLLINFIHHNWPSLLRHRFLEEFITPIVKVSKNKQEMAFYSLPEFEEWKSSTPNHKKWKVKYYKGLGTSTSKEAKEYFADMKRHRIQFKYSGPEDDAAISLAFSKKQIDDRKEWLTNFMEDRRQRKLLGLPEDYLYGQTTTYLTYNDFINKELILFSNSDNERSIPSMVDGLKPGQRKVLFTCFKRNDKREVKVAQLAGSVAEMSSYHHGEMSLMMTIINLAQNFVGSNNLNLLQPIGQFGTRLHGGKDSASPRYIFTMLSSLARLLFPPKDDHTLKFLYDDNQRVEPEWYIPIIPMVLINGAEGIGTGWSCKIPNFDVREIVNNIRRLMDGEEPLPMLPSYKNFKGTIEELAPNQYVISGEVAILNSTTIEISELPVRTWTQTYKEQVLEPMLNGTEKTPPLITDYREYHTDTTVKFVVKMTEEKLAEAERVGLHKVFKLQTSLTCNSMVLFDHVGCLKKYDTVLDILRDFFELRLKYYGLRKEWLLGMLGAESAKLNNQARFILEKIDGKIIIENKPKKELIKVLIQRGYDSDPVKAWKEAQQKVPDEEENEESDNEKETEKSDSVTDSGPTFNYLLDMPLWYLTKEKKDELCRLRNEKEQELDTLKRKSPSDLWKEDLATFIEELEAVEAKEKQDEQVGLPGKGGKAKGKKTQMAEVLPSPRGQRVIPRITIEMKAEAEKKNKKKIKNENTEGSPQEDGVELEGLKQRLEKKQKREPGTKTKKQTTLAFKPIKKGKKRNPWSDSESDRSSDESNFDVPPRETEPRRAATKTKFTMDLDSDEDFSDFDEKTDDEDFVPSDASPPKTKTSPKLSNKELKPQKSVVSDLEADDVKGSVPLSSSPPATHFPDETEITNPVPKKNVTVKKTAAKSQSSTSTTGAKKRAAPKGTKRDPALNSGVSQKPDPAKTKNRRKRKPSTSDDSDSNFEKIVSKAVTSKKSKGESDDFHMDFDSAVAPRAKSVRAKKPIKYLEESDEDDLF

| SMILES | IC50 [1] [µM] | inhibition [2] | further results |
| --- | --- | --- | --- |
| COc1ccc2nc3cc(Cl)ccc3c(NCc3ccc(C(C)(C)C)cc3)c2c1 | 7.03 | Active |  |
| COc1ccc2nc3cc(Cl)ccc3c(NCc3cccc(Cl)c3)c2c1 | 4.64 | Active |  |
| COc1ccc2nc3cc(Cl)ccc3c(NCc3ccc(C(F)(F)F)cc3)c2c1 | 6.04 | Active |  |
| COc1ccc2nc3cc(Cl)ccc3c(NCc3ccccc3C(F)(F)F)c2c1 | 6.32 | Active |  |
| COc1ccc2nc3cc(Cl)ccc3c(NCc3ccc(F)cc3)c2c1 | 4.05 | Active | inhibition [8]: Active |
| COc1ccc2nc3cc(Cl)ccc3c(NCc3ccc(Cl)cc3)c2c1 | 4.2 | Active |  |
| COc1cc(CNc2c3ccc(Cl)cc3nc3ccc(OC)cc23)cc(OC)c1 | 9.2 | Active |  |
| COc1cc(NS(C)(=O)=O)ccc1Nc1c2ccccc2nc2ccccc12 [AMSACRINE] | 5.96 |  | IC50 [3]: 0.34 µM; IC50 [4]: 0.18 µM; Kb [9]: 1.36 ×10⁵ /M; IC50 [5]: 26.8 µM; IC50 [7]: 0.93 µM |
| COc1ccc2nc3cc(Cl)ccc3c(NCc3ccc(F)c(F)c3)c2c1 | > 25 | Active |  |
| COc1ccc2nc3cc(Cl)ccc3c(NCc3cccc(F)c3)c2c1 | 4.19 | Active |  |
| COc1cc([C@@H]2c3cc4c(cc3[C@@H](O[C@@H]3O[C@@H]5CO[C@@H](C)O[C@H]5[C@H](O)[C@H]3O)[C@H]3COC(=O)[C@H]23)OCO4)cc(OC)c1O [ETOPOSIDE] | 3.82 |  | inhibition [6]: Active; IC50 [3]: 41.2 µM; IC50 [4]: 0.12 µM; IC50 [7]: 6.03 µM; Activity [10]: 46.7% |

Molecules with a lower IC50 [1], results first:

| IC50 [1] [µM] | inhibition [2] | SMILES | further results |
| --- | --- | --- | --- |
| 3 | Active | COc1ccc2nc3cc(Cl)ccc3c(NCc3ccccc3Br)c2c1 |  |
| 0.09 |  | COc1cccc2c1C(=O)c1c(O)c3c(c(O)c1C2=O)C[C@@](O)(C(=O)CO)C[C@@H]3O[C@H]1C[C@H](N)[C@H](O)[C@H](C)O1 [DOXORUBICIN] | IC50 [3]: 0.78 µM; IC50 [4]: 0.052 µM; IC50 [5]: 0.81 µM |
| 0.65 | Active | COc1ccc2nc3cc(Cl)ccc3c(NCc3ccc4c(c3)OCO4)c2c1 | inhibition [6]: Active; IC50 [3]: 7 µM; IC50 [4]: 2 µM; IC50 [5]: 10.3 µM; IC50 [7]: 1.62 µM |
| 2.22 | Active | COc1ccc2nc3cc(Cl)ccc3c(NCc3cccc(C)c3)c2c1 |  |
| 2.18 | Active | COc1ccc2nc3cc(Cl)ccc3c(NCc3cc(OC)c(OC)c(OC)c3)c2c1 |  |
| 2.82 | Active | COc1ccc2nc3cc(Cl)ccc3c(NCc3ccccc3F)c2c1 |  |
| 2.63 | Active | COc1ccc2nc3cc(Cl)ccc3c(NCc3ccc(C)cc3)c2c1 |  |
| 0.72 | Active | COc1ccc2nc3cc(Cl)ccc3c(NCc3ccc(OC(F)F)cc3)c2c1 | inhibition [6]: Active; IC50 [3]: 4.41 µM; IC50 [4]: 6.87 µM; IC50 [5]: 9.95 µM; IC50 [7]: 1.16 µM |
| 3.26 | Active | COc1ccc2nc3cc(Cl)ccc3c(NCc3ccc(Br)cc3)c2c1 |  |
| 0.95 | Active | COc1ccc2nc3cc(Cl)ccc3c(NCc3ccc(OC)c(F)c3)c2c1 | inhibition [6]: Active; IC50 [3]: 4.08 µM; IC50 [4]: 3.08 µM; IC50 [5]: 7.6 µM; IC50 [7]: 0.86 µM |
| 1.82 | Active | COc1ccc2nc3cc(Cl)ccc3c(NCc3cc(F)c(OC)c(F)c3)c2c1 |  |
| 2.58 | Active | CCc1ccc(CNc2c3ccc(Cl)cc3nc3ccc(OC)cc23)cc1 | inhibition [8]: Active |
| 2.56 | Active | COc1ccc2nc3cc(Cl)ccc3c(NCc3ccc(OC)c(OC)c3)c2c1 | inhibition [8]: Active |
| 0.16 | Active | COc1ccc2nc3cc(Cl)ccc3c(NCc3cccc(C(F)(F)F)c3)c2c1 | inhibition [6]: Active; IC50 [3]: 10.1 µM; IC50 [4]: 5.11 µM; IC50 [5]: 10.5 µM; IC50 [7]: 0.76 µM |

Reference: ChEMBL document CHEMBL3792296, “Synthesis and antiproliferative activity of 9-benzylamino-6-chloro-2-methoxy-acridine derivatives as potent DNA-binding ligands and topoisomerase II inhibitors” (Eur J Med Chem, 2016)
